Reference: ChEMBL document CHEMBL1131420 (J Med Chem, 1998)
pIC50, pKi: −log10 of the molar value.

What was measured:
[1] = molecular target: T1, Sodium-dependent dopamine transporter (Rattus norvegicus, UniProt P23977); assay: (§1) Inhibitory activity on dopamine transporters of rat striated membranes using [3H]- mazindol.
How it was run: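 Striatal membrane homogenate was added to tubes holding drug and about 4 nM [3H]mazindol in Krebs-Ringer-HEPES (pH 7.4). Incubation was 1 h at 4 °C, followed by filtration.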

[2] = molecular target: T1, Sodium-dependent dopamine transporter; assay: Inhibitory activity determined for [3H]DA (Dopamine transporter) uptake by striated synaptosomes; assay type: subcellular, Brain
[3] = molecular target: Monoamine transporters; serotonin & dopamine (Rattus norvegicus) (UniProt P31652+P23977); assay: Ratio of Ki value for 5-HT to that of DA.; assay type: protein assay
Sequence of Monoamine transporters; serotonin & dopamine (Rattus norvegicus) (P23977 whole entry, looked up): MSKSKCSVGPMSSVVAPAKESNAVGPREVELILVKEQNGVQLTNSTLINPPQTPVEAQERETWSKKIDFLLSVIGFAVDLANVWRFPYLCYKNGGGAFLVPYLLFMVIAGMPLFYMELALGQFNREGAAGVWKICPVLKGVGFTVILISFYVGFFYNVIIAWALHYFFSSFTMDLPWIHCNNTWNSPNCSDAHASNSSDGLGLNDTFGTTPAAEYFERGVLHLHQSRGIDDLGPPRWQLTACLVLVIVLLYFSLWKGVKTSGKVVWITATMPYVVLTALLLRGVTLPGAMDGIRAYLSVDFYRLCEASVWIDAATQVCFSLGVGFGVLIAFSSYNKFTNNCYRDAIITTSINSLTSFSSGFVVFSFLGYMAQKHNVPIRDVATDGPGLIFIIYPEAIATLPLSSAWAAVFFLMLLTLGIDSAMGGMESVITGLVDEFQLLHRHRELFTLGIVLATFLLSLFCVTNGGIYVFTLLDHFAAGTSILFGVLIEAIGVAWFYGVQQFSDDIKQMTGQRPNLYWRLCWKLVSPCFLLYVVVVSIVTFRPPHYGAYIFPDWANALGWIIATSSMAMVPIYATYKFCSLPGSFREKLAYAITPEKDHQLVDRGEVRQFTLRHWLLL
Sequence of Monoamine transporters; serotonin & dopamine (Rattus norvegicus) (P31652 whole entry, looked up): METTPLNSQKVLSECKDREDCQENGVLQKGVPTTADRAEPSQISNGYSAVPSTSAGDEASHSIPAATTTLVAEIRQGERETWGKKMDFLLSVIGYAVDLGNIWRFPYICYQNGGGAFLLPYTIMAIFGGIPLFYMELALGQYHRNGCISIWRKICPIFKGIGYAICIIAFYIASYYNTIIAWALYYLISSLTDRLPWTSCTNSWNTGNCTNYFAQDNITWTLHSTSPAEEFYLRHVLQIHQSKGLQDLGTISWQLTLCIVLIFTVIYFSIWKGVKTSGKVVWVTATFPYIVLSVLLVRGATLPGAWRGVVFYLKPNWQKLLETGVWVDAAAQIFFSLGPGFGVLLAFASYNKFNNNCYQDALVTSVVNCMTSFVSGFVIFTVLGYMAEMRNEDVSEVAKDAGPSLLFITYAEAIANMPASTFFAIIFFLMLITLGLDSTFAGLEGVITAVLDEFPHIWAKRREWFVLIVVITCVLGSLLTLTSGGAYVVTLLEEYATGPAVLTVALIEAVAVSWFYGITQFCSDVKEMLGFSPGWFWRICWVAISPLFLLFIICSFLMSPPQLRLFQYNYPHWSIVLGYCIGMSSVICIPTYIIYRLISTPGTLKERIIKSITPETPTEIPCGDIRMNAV

[4] = molecular target: T1, Sodium-dependent dopamine transporter; assay: Binding affinity of compound on dopamine transporters of rat striated membranes using [3H]- mazindol.; assay type: cell membranes, Membrane
How it was run: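 Striatal membrane homogenate was added to tubes holding drug and about 4 nM [3H]mazindol in Krebs-Ringer-HEPES (pH 7.4). Incubation was 1 h at 4 °C, followed by filtration. […] Values are the mean of 2–3 experiments.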

[5] = molecular target: T2, Sodium-dependent serotonin transporter (Rattus norvegicus, UniProt P31652); assay: Binding affinity for Serotonin transporter was determined by [3H]5-HT (serotonin) uptake by striated synaptosomes; assay type: subcellular, Brain
T2 sequence (P31652 whole entry): as the sequence (P31652 whole entry, looked up) above

[6] = molecular target: T2, Sodium-dependent serotonin transporter; assay: Inhibitory activity against Serotonin transporter was determined for [3H]5-HT (serotonin) uptake by striated synaptosomes; assay type: subcellular, Brain
[7] = molecular target: T1, Sodium-dependent dopamine transporter; assay: Binding affinity for [3H]DA (Dopamine transporter) uptake by striated synaptosomes; assay type: subcellular, Brain
How it was run: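 Striatal synaptosomes in Krebs-Ringer-HEPES (125 mM NaCl, 4.8 mM KCl, 1.2 mM MgSO4, 25 mM HEPES, pH 7.4). After 30 min drug preincubation, [3H]DA was added at about 5 nM. Uptake lasted 5 min and ended by rapid filtration. […] Ki was derived by Cheng–Prusoff with Kd 57 nM. Values are the mean of 2–3 experiments.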

[8] = molecular target: T1, Sodium-dependent dopamine transporter; assay: Inhibitory activity on dopamine transporter of rat striated membranes using [3H]- mazindol.
[9] = molecular target: T1, Sodium-dependent dopamine transporter; assay: as §1; remark: listed apart in the source

T1 sequence (P23977 whole entry): as the sequence (P23977 whole entry, looked up) above

CCC[C@H]1C(c2ccccc2)C[C@H]2CCC1N2C (stereo not given in full)
pIC50 [1]: 7.64
pIC50 [2]: 8.13
Uptake ratio [3]: 12.6
pKi [4]: 7.91
pKi [5]: 7.06
pIC50 [6]: 7.02
pKi [7]: 8.16

CCC[C@H]1C2CC[C@H](C[C@H]1c1ccc(F)cc1)N2C
pIC50 [1]: 7.43
pIC50 [2]: 7.88
Uptake ratio [3]: 8.2
pKi [4]: 7.68
pKi [5]: 7.00
pIC50 [6]: 6.96
pKi [7]: 7.92

CN1C2CC[C@@H]1C[C@@H](c1ccccc1)[C@H]2c1ccccc1
pIC50 [1]: 7.58
pIC50 [2]: 7.90
Uptake ratio [3]: 64.3
pKi [4]: 7.86
pKi [5]: 6.12
pIC50 [6]: 6.08
pKi [7]: 7.93

CN1C2CC[C@@H]1CC(c1ccccc1)[C@@H]2c1ccccc1 (stereo not given in full) [listing 1 of 2 here]
Uptake ratio [3]: 38.1

COC(=O)[C@H]1C(c2ccccc2)C[C@H]2CCC1N2C (stereo not given in full)
pIC50 [1]: 6.79
pIC50 [2]: 7.24
pKi [4]: 7.05
pKi [7]: 7.27

Cc1ccc(C2C[C@H]3CCC([C@H]2c2ccccc2)N3C)cc1 (stereo not given in full)
pIC50 [1]: 8.30
pIC50 [2]: 8.51
Uptake ratio [3]: 25.7
pKi [4]: 8.59
pKi [5]: 7.13
pIC50 [6]: 7.09
pKi [7]: 8.54

COC(=O)[C@@H]1C2CC[C@H](C[C@@H]1c1ccc(C)cc1)N2C
pIC50 [8]: 7.98
pIC50 [2]: 8.13
pKi [4]: 8.24
pKi [7]: 8.16

CCCC[C@H]1C2CC[C@H](C[C@H]1c1ccc(C)cc1)N2C
pIC50 [1]: 7.67
pIC50 [2]: 7.96
Uptake ratio [3]: 5.1
pKi [4]: 7.94
pKi [5]: 7.29
pIC50 [6]: 7.25
pKi [7]: 8.00

Cc1ccc([C@@H]2C[C@H]3CCC([C@@H]2c2ccccc2)N3C)cc1
pIC50 [1]: 8.26
pIC50 [2]: 8.35
Uptake ratio [3]: 68.9
pKi [4]: 8.54
pKi [5]: 6.54
pIC50 [6]: 6.50
pKi [7]: 8.38

CCCC[C@H]1C(c2ccc(C)cc2)C[C@H]2CCC1N2C (stereo not given in full)
pIC50 [1]: 8.46
pIC50 [2]: 8.85
Uptake ratio [3]: 11.5
pKi [4]: 8.74
pKi [5]: 7.82
pIC50 [6]: 7.78
pKi [7]: 8.88

CCC[C@H]1C2CC[C@H](C[C@H]1c1ccccc1)N2C
pIC50 [1]: 6.85
pIC50 [2]: 7.49
Uptake ratio [3]: 12.9
pKi [4]: 7.13
pKi [5]: 6.41
pIC50 [6]: 6.37
pKi [7]: 7.52

CCC[C@H]1C(c2ccc(C)cc2)C[C@H]2CCC1N2C (stereo not given in full)
pIC50 [1]: 8.53
pIC50 [2]: 8.92
Uptake ratio [3]: 9.35
pKi [4]: 8.80
pKi [5]: 7.99
pIC50 [6]: 7.95
pKi [7]: 8.96

CN1C2CC[C@@H]1C[C@@H](c1ccc(F)cc1)[C@H]2c1ccccc1
pIC50 [1]: 7.94
pIC50 [2]: 8.31
Uptake ratio [3]: 26.6
pKi [4]: 8.22
pKi [5]: 6.91
pIC50 [6]: 6.87
pKi [7]: 8.34

CN1C2CC[C@@H]1CC(c1ccccc1)[C@@H]2c1ccccc1 (mixture of isomers)
pIC50 [9]: 7.55

CN1C2CC[C@@H]1CC(c1ccccc1)[C@@H]2c1ccccc1 (stereo not given in full) [listing 2 of 2 here]
pIC50 [1]: 7.02
pIC50 [2]: 7.51
pKi [4]: 7.30
pKi [5]: 5.96
pIC50 [6]: 5.92
pKi [7]: 7.54

CCC[C@H]1C2CC[C@H](C[C@H]1c1ccc(C)cc1)N2C
pIC50 [1]: 7.74
pIC50 [2]: 7.89
Uptake ratio [3]: 4.25
pKi [4]: 8.05
pKi [5]: 7.30
pIC50 [6]: 7.26
pKi [7]: 7.93

CCC[C@H]1C(c2ccc(F)cc2)C[C@H]2CCC1N2C (stereo not given in full)
pIC50 [1]: 8.00
pIC50 [2]: 8.67
Uptake ratio [3]: 10.9
pKi [4]: 8.28
pKi [5]: 7.66
pIC50 [6]: 7.63
pKi [7]: 8.70
